ChEMBL document CHEMBL1151829, “Molluscicidal Phloroglucinols from the Fern Elaphoglossum piloselloides” (2009)

Legend:
Format in all cases: functional
Biomphalaria peregrina [1] = experiment: Molluscicidal activity against Biomphalaria peregrina assessed as mortality at 1 ppm after 24 hrs
In short: (§1)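 WHO protocol on adult snails, seven per beaker, each concentration in triplicate. Test solutions in water with MeOH ≤5% v/v; same-volume solvent controls. After 24 h exposure, snails were rinsed in dechlorinated tap water and kept 24 h to recover in dechlorinated tap water with lettuce leaves. Percent mortality was then recorded at the stated ppm.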

Biomphalaria peregrina [2] = experiment: Molluscicidal activity against Biomphalaria peregrina assessed as mortality at 10 ppm after 24 hrs; in short: as §1
Biomphalaria peregrina [3] = experiment: Molluscicidal activity against Biomphalaria peregrina assessed as mortality at 40 ppm after 24 hrs; in short: as §1
Biomphalaria peregrina [4] = experiment: Molluscicidal activity against Biomphalaria peregrina after 24 hrs; settings: for LC50: Biomphalaria peregrina, 24 h, read-out: LD50 (the source's name)
In short: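 Adult snails (seven per concentration, triplicate) exposed 24 h to test solutions in water with MeOH ≤5% v/v, per the WHO protocol. Snails were then washed and held 24 h in dechlorinated tap water with lettuce leaves before mortality was scored. Solvent-only negative control; 10 ppm CuSO₄ positive control.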

Biomphalaria peregrina [5] = experiment: Molluscicidal activity against Biomphalaria peregrina assessed as mortality at 20 ppm after 24 hrs; in short: as §1
Biomphalaria peregrina [6] = experiment: Molluscicidal activity against Biomphalaria peregrina assessed as mortality at 5 ppm after 24 hrs; in short: as §1
Biomphalaria peregrina [7] = experiment: Molluscicidal activity against Biomphalaria peregrina assessed as mortality at 0.5 ppm after 24 hrs; in short: as §1
Oncomelania hupensis = experiment: Molluscicidal activity against Oncomelania hupensis; settings: read-out: LD50 (the source's name)
Biomphalaria alexandrina = experiment: Molluscicidal activity against Biomphalaria alexandrina; settings: read-out: LD50 (the source's name)
Biomphalaria pfeifferi = experiment: Molluscicidal activity against Biomphalaria pfeifferi; settings: read-out: LD50 (the source's name)

Structure (SMILES) | Activity (Biomphalaria peregrina [1]) | Activity (Biomphalaria peregrina [2]) | Activity (Biomphalaria peregrina [3]) | LD90 (Biomphalaria peregrina [4]) | LC50 (Biomphalaria peregrina [4]) | Activity (Biomphalaria peregrina [5]) | Activity (Biomphalaria peregrina [6]) | Activity (Biomphalaria peregrina [7]) | LD100 (Biomphalaria peregrina [4]) | LC50 (Oncomelania hupensis) | LC50 (Biomphalaria alexandrina) | LC50 (Biomphalaria pfeifferi)
CC/C=C(\OC(C)=O)C1=C(OC(C)=O)C(C)(CC=C(C)C)C(OC(C)=O)=C(Cc2c(OC)cc(OC(C)=O)c(C(=O)CCCCC)c2OC(C)=O)C1=O (stereo unspecified) | 0% | 0% | 81% | 58.4 µM | 40.6 µM | 24% | 0% | – | – | – | – | –
CCCC(=O)C1=C(O)C(C)(CC=C(C)C)C(O)=C(Cc2c(OC)cc(O)c(C(=O)CCC)c2O)C1=O (stereo unspecified) | 10% | – | – | 9 µM | 5.8 µM | – | 95% | 0% | – | – | – | –
CCCCCC(=O)c1c(O)cc(OC)c(CC2=C(O)C(C)(CC=C(C)C)C(O)=C(C(=O)CCC)C2=O)c1O (stereo unspecified) | 57% | – | – | 2.6 µM | 1.8 µM | – | 100% | 10% | <=5 ppm | – | – | –
CC/C=C(\OC(C)=O)C1=C(OC(C)=O)C(C)(CC=C(C)C)C(OC(C)=O)=C(Cc2c(OC)cc(OC(C)=O)c(C(=O)CCC)c2OC(C)=O)C1=O (stereo unspecified) | 0% | 43% | – | 20.7 µM | 14.9 µM | – | 5% | – | – | – | – | –
O=C(Nc1ccc([N+](=O)[O-])cc1Cl)c1cc(Cl)ccc1O [NICLOSAMIDE] | – | – | – | – | – | – | – | – | – | ≤ 0.5 µg/mL | ≤ 0.5 µg/mL | ≤ 0.5 µg/mL
